pIC50: −log10 of the molar value. The source made the active and inactive calls. The calls are words filed in the database; no cut-off is given here.
Assays:
[1] = Antiproliferative activity against human PC9 cells at 10 uM after 48 hrs by SRB assay; type: functional; conditions: PC-9, 48 h
How it was run: (§1)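 SRB assay: 1 × 10^4 cells per well in 96-well plates exposed to compound 48 h; fixed with 10% TCA, stained 30 min at room temperature, washed with 1% acetic acid, dye dissolved in 10 mM Tris base, OD 510 nm. Percent inhibition = decrease in absorbance relative to DMSO control wells.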

[2] = target: TGF-beta receptor type-1 (Homo sapiens) (UniProt P36897); assay: Inhibition of TGFbetaR1-mediated smad phosphorylation in human HaCaT cells at 1 uM measured within 24 hrs by dual-luciferase reporter gene assay
[3] = Antimigratory activity against human H1299 cells assessed as inhibition of cell migration after 12 to 24 hrs by transwell migration assay; type: functional, cell-based; conditions: NCI-H1299
How it was run: (§2)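 Transwell chambers, 8 μm pore filters; 5 × 10^5 cells in DMEM in top chamber with compound, 10% FBS medium below, 37 °C, 5% CO2; after 12−24 h non-migrated cells swabbed off, migrated cells fixed, stained with 0.2% crystal violet in PBS and counted in five random 10× fields per membrane. Means ± SD.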

A549 [4] = assay: Antitumor activity against human A549 cells xenografted in nude mouse assessed as suppression of tumor volume at 20 mg/kg, ip qd for 60 days measured up to 60 days; type: functional, organism-based; parameters: dose 20 mg/kg
How it was run: (§3)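 Nude mice (5 weeks old, acclimated 1 week) given 5 × 10^5 A549 cells in PBS subcutaneously; at ~10 mm tumor diameter, 15 mice size-matched into three groups (n = 5): DMSO vehicle, 5.0 mg/kg or 20 mg/kg ip in 50 μL DMSO daily for 60 days. Body weight and tumor dimensions measured daily; volume = 0.52 × AB².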

Mus musculus [5] = assay: Toxicity in nude mouse xenografted with human A549 cells assessed as body weight change at 20 mg/kg, ip qd for 60 days measured up to 60 days; type: organism-based; parameters: dose 20 mg/kg, route intraperitoneal; conditions: in vivo, 1440 h; how it was run: as §3
A549 [6] = assay: Antiproliferative activity against human A549 cells after 48 hrs by SRB assay; type: functional, cell-based; conditions: A549, 48 h; how it was run: as §1
Mus musculus [7] = assay: Toxicity in nude mouse xenografted with human A549 cells assessed as body weight change at 5 mg/kg, ip qd for 60 days measured up to 60 days; type: organism-based; parameters: dose 5 mg/kg, route intraperitoneal; conditions: in vivo, 1440 h; how it was run: as §3
4T1 = assay: Antitumor activity against mouse 4T1 cells expressing luciferase allograted in ip dosed Balb/c mouse assessed as suppression of tumor volume compound administered for 20 days measured after 20 days; type: functional, organism-based
How it was run: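 Female Balb/c mice (6 weeks old) given 5 × 10^4 4T1-luciferase cells into mammary fat pad; after 7 days (~5 mm tumors) 24 mice randomized into DMSO vehicle, 1.0 or 5.0 mg/kg/day ip groups; after 20 days tumor burden quantified as bioluminescence by in vivo imaging. Body weight measured daily. Mean ± SD.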

A549 [8] = assay: Antitumor activity against human A549 cells xenografted in nude mouse assessed as suppression of tumor volume at 5 mg/kg, ip qd for 60 days measured up to 60 days; type: functional, organism-based; parameters: dose 5 mg/kg; how it was run: as §3
NCI-H1299 [9] = assay: Antimigratory activity against human H1299 cells assessed as reduction of cell velocity at 1 uM after 24 hrs by time-lapse video microscopy; type: functional, cell-based
How it was run: (§4)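 H1299 cells (5 × 10^4) in 30 mm dishes pretreated with or without compound for 24 h, then tracked by time-lapse microscopy, one frame per 10 min over 10 h; eight random cells per condition; migration distance and speed taken from track plots. Means ± SD, Student's t test.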

NCI-H1299 [10] = assay: Antiproliferative activity against human H1299 cells assessed as cell viability at 1 uM after 12 hrs by SRB assay; type: functional, cell-based
[11] = Antimigratory activity against human H1299 cells assessed as decrease in cell migration after 12 hrs by wound healing assay; conditions: NCI-H1299, 12 h
[12] = Antiproliferative activity against human PC9 cells after 48 hrs by SRB assay; type: functional, cell-based; conditions: PC-9, 48 h; how it was run: as §1
A549 [13] = assay: Antimigratory activity against human A549 cells assessed as decrease in cell migration after 12 hrs by wound healing assay; conditions: A549, 12 h
A549 [14] = assay: Antiproliferative activity against human A549 cells assessed as cell viability at 1 uM after 12 hrs by SRB assay; type: functional, cell-based
A549 [15] = assay: Antimigratory activity against human A549 cells assessed as inhibition of cell migration after 12 to 24 hrs by transwell migration assay; type: functional, cell-based; how it was run: as §2
[16] = Antiproliferative activity against human H1299 cells after 48 hrs by SRB assay; type: functional, cell-based; conditions: NCI-H1299, 48 h; how it was run: as §1
NCI-H1299 [17] = assay: Antimigratory activity against human H1299 cells assessed as reduction in distance at 1 uM after 24 hrs by time-lapse video microscopy; type: functional, cell-based; how it was run: as §4

TGF-beta receptor type-1 (Homo sapiens), sequence (P36897 whole entry, looked up): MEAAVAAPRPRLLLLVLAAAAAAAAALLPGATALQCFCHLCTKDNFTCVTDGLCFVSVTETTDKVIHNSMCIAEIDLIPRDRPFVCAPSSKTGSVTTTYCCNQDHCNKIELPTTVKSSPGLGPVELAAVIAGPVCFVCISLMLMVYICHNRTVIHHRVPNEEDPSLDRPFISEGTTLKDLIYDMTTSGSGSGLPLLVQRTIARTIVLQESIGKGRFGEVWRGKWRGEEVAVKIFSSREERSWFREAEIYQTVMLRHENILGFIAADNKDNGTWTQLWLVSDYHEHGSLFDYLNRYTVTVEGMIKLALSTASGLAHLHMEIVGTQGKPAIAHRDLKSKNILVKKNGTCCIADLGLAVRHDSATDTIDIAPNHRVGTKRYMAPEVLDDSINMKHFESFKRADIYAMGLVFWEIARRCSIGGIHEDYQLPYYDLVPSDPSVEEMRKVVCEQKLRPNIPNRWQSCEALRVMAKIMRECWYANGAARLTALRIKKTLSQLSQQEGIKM

Row | inhibition [2] [%] | Structure (SMILES) | inhibition at 10 µM [1] [%] | further results
1 | 11.2 | CC1c2[nH]c3ccc(O)cc3c2CCN1C(=O)Cc1ccccc1 (stereo unspecified) | 8 | –
2 | 50.1 | O=C(Cc1ccc(CBr)cc1)N1CCc2c([nH]c3ccccc23)C1 | 26 | –
3 | 52.1 | CCC1c2[nH]c3ccccc3c2CCN1C(=O)Cc1ccccc1 (stereo unspecified) | 24 | –
4 | 19.7 | O=C(Cc1ccccc1O)N1CCc2c([nH]c3ccccc23)C1 | 33 | –
5 | – | NC(=O)c1ccc(-c2nc(-c3ccccn3)c(-c3ccc4c(c3)OCO4)[nH]2)cc1 [SB-431542] | – | pIC50 [3]: 6.30
6 | 44.3 | CC(C)(C)OC(=O)NC(Cc1ccccc1)C(=O)N1CCc2c([nH]c3ccccc23)C1 (stereo unspecified) | 0 | –
7 | 31.1 | O=C(CCc1ccccc1)N1CCc2c([nH]c3ccccc23)C1 | 48 | –
8 | 4.1 | O=C(O)CC1c2[nH]c3ccccc3c2CCN1C(=O)Cc1ccccc1 (stereo unspecified) | 9 | –
9 | 9.5 | O=C(c1ccccc1)N1CCc2c([nH]c3ccccc23)C1 | 7 | –
10 | 2.2 | O=C(c1cccs1)N1CCc2c([nH]c3ccccc23)C1 | 9 | –
11 | – | COc1cc2ncnc(Nc3ccc(F)c(Cl)c3)c2cc1OCCCN1CCOCC1 [GEFITINIB] | – | Activity (A549 [4]): Active; Activity (Mus musculus [5]): Toxic
12 | 64.2 | O=C(Cc1ccc(O)cc1)N1CCc2c([nH]c3ccccc23)C1 | 39 | –
13 | 72.4 | O=C(Cc1ccccc1)N1CCc2c([nH]c3ccccc23)C1 | 59 | pIC50 (A549 [6]): 5.10; Activity (Mus musculus [7]): Toxic; Activity (4T1): Dose-dependent effect; Activity (A549 [8]): Active; Activity (NCI-H1299 [9]): Active; Activity (NCI-H1299 [10]): Active; pIC50 [11]: 7.00; pIC50 [12]: 5.23; pIC50 (A549 [13]): 7.00; Activity (A549 [14]): Active; pIC50 [3]: > 6.30; pIC50 (A549 [15]): > 6.30; pIC50 [16]: 5.09; Activity (NCI-H1299 [17]): Active
14 | 29.1 | O=C(Cc1cccc(O)c1)N1CCc2c([nH]c3ccccc23)C1 | 11 | –
15 | 12.3 | O=C(N1CCc2c([nH]c3ccccc23)C1)C(O)(c1ccccc1)c1ccccc1 | 0 | –
16 | 7.9 | O=C(Cc1ccc(Cl)cc1)N1CCc2c([nH]c3ccccc23)C1 | 33 | –
17 | – | O=C(Cc1ccccc1)N1CCc2c([nH]c3ccc(F)cc23)C1 | 78 | pIC50 (A549 [6]): 5.31; pIC50 [12]: 5.15; pIC50 [16]: 5.21
18 | 10.3 | O=C(Cc1ccccc1)N1CCc2c([nH]c3ccccc23)C1c1ccccc1 (stereo unspecified) | 10 | –
19 | 12.9 | O=C(C(O)c1ccccc1)N1CCc2c([nH]c3ccccc23)C1 (stereo unspecified) | 28 | –
20 | – | O=C(Cc1ccccc1)N1CCc2c([nH]c3ccc(Br)cc23)C1 | 47 | –
21 | 58.8 | CC(C)(C)OC(=O)NC(C(=O)N1CCc2c([nH]c3ccccc23)C1)c1ccccc1 (stereo unspecified) | 31 | –
22 | 11.8 | O=Cc1ccc(CC(=O)N2CCc3c([nH]c4ccccc34)C2)cc1 | 21 | –
23 | 1.1 | O=C(c1ccccn1)N1CCc2c([nH]c3ccccc23)C1 | 4 | –
24 | 49 | CCN(CC)c1ccc(CC(=O)N2CCc3c([nH]c4ccccc34)C2)cc1 | 18 | –
25 | 11.8 | O=C(Cc1ccc(F)cc1)N1CCc2c([nH]c3ccccc23)C1 | 21 | –
26 | 18.1 | Nc1ccc(CC(=O)N2CCc3c([nH]c4ccccc34)C2)cc1 | 8 | –
27 | 18.2 | COC(=O)CC1c2[nH]c3ccccc3c2CCN1C(=O)Cc1ccccc1 (stereo unspecified) | – | –
28 | 21 | O=C(Cc1ccc(O)c(O)c1)N1CCc2c([nH]c3ccccc23)C1 | 26 | –
29 | 10.9 | NC(C(=O)N1CCc2c([nH]c3ccccc23)C1)c1ccccc1 (stereo unspecified) | 11 | –
